Results: ChEMBL document CHEMBL4689842, “EUbOPEN Chemogenomics Library wave 1” (2021)

System: Fibroblast
Assay: Multiplex assay against human fibroblast
Format: toxicity, cell-based
In short: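 Imaging took place on a CQ1 microscope at 37°C and 5% CO2 once compound had been added to live cells stained at seeding with Hoechst33342, BioTracker Green Microtubule Cytoskeleton Dye, MitoTracker Red and Annexin V Alexa Fluor 680. CellPathfinder machine-learning gating classed cells as Hoechst high-intensity objects or normal cells, classed normal cells as having healthy, pyknosed or fragmented nuclei, and classed pyknosed cells as mitotic or apoptotic. Tubulin, mitochondrial-mass and membrane-permeability phenotypes are per cents of the healthy-nucleus cells.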

[1] = 12 h, 1 µM, compound concentration 1 uM, replicate 1
[2] = 12 h, 1 µM, compound concentration 1 uM, replicate 2
[3] = 12 h, 10 µM, compound concentration 10 uM, replicate 1
[4] = 12 h, 10 µM, compound concentration 10 uM, replicate 2
[5] = 24 h, 1 µM, compound concentration 1 uM, replicate 1
[6] = 24 h, 1 µM, compound concentration 1 uM, replicate 2
[7] = 24 h, 10 µM, compound concentration 10 uM, replicate 1
[8] = 24 h, 10 µM, compound concentration 10 uM, replicate 2
[9] = 48 h, 1 µM, compound concentration 1 uM, replicate 1
[10] = 48 h, 1 µM, compound concentration 1 uM, replicate 2
[11] = 48 h, 10 µM, compound concentration 10 uM, replicate 1
[12] = 48 h, 10 µM, compound concentration 10 uM, replicate 2

O=C(Cc1ccc(-c2ccc(OCCN3CCOCC3)cc2)cn1)NCc1ccccc1 [TIRBANIBULIN]
Population Apoptotic (%) [1]: 71%
Population Fragmented Nuclei (%) [1]: 20%
Population Healthy Nuclei (%) [1]: 47%
Population Hoechst High Intensity Objects (%) [1]: 16%
Population Membrane Permeable-Phenotype (%) [1]: 18%
Population Mitochondria Different-Phenotype (%) [1]: 9%
Population Mitotic Cells (%) [1]: 28%
Population Normal (%) [1]: 83%
Population Pyknosed Nuclei (%) [1]: 31%
Population Tubulin-Different-Phenotype (%) [1]: 12%
Total Cell Count [1]: 80
Population Apoptotic (%) [2]: 0%
Population Fragmented Nuclei (%) [2]: 5%
Population Healthy Nuclei (%) [2]: 90%
Population Hoechst High Intensity Objects (%) [2]: 12%
Population Membrane Permeable-Phenotype (%) [2]: 9%
Population Mitochondria Different-Phenotype (%) [2]: 21%
Population Mitotic Cells (%) [2]: 100%
Population Normal (%) [2]: 87%
Population Pyknosed Nuclei (%) [2]: 4%
Total Cell Count [2]: 108
Population Apoptotic (%) [3]: 66%
Population Fragmented Nuclei (%) [3]: 30%
Population Healthy Nuclei (%) [3]: 39%
Population Hoechst High Intensity Objects (%) [3]: 15%
Population Membrane Permeable-Phenotype (%) [3]: 17%
Population Mitochondria Different-Phenotype (%) [3]: 13%
Population Mitotic Cells (%) [3]: 33%
Population Normal (%) [3]: 84%
Population Pyknosed Nuclei (%) [3]: 29%
Population Tubulin-Different-Phenotype (%) [3]: 28%
Total Cell Count [3]: 134
Population Apoptotic (%) [4]: 50%
Population Fragmented Nuclei (%) [4]: 13%
Population Healthy Nuclei (%) [4]: 78%
Population Hoechst High Intensity Objects (%) [4]: 10%
Population Membrane Permeable-Phenotype (%) [4]: 4%
Population Mitochondria Different-Phenotype (%) [4]: 19%
Population Mitotic Cells (%) [4]: 50%
Population Normal (%) [4]: 89%
Population Pyknosed Nuclei (%) [4]: 7%
Population Tubulin-Different-Phenotype (%) [4]: 12%
Total Cell Count [4]: 81
Population Apoptotic (%) [5]: 57%
Population Fragmented Nuclei (%) [5]: 29%
Population Healthy Nuclei (%) [5]: 44%
Population Hoechst High Intensity Objects (%) [5]: 14%
Population Membrane Permeable-Phenotype (%) [5]: 37%
Population Mitochondria Different-Phenotype (%) [5]: 9%
Population Mitotic Cells (%) [5]: 42%
Population Normal (%) [5]: 85%
Population Pyknosed Nuclei (%) [5]: 26%
Population Tubulin-Different-Phenotype (%) [5]: 18%
Total Cell Count [5]: 84
Population Apoptotic (%) [6]: 61%
Population Fragmented Nuclei (%) [6]: 16%
Population Healthy Nuclei (%) [6]: 66%
Population Hoechst High Intensity Objects (%) [6]: 9%
Population Membrane Permeable-Phenotype (%) [6]: 6%
Population Mitochondria Different-Phenotype (%) [6]: 44%
Population Mitotic Cells (%) [6]: 38%
Population Normal (%) [6]: 90%
Population Pyknosed Nuclei (%) [6]: 17%
Population Tubulin-Different-Phenotype (%) [6]: 10%
Total Cell Count [6]: 155
Population Apoptotic (%) [7]: 54%
Population Fragmented Nuclei (%) [7]: 42%
Population Healthy Nuclei (%) [7]: 37%
Population Hoechst High Intensity Objects (%) [7]: 13%
Population Membrane Permeable-Phenotype (%) [7]: 17%
Population Mitochondria Different-Phenotype (%) [7]: 8%
Population Mitotic Cells (%) [7]: 45%
Population Normal (%) [7]: 86%
Population Pyknosed Nuclei (%) [7]: 20%
Population Tubulin-Different-Phenotype (%) [7]: 35%
Total Cell Count [7]: 138
Population Apoptotic (%) [8]: 66%
Population Fragmented Nuclei (%) [8]: 19%
Population Healthy Nuclei (%) [8]: 57%
Population Hoechst High Intensity Objects (%) [8]: 10%
Population Membrane Permeable-Phenotype (%) [8]: 10%
Population Mitochondria Different-Phenotype (%) [8]: 40%
Population Mitotic Cells (%) [8]: 33%
Population Normal (%) [8]: 89%
Population Pyknosed Nuclei (%) [8]: 23%
Population Tubulin-Different-Phenotype (%) [8]: 13%
Total Cell Count [8]: 82
Population Apoptotic (%) [9]: 50%
Population Fragmented Nuclei (%) [9]: 40%
Population Healthy Nuclei (%) [9]: 47%
Population Hoechst High Intensity Objects (%) [9]: 14%
Population Membrane Permeable-Phenotype (%) [9]: 31%
Population Mitochondria Different-Phenotype (%) [9]: 2%
Population Mitotic Cells (%) [9]: 50%
Population Normal (%) [9]: 85%
Population Pyknosed Nuclei (%) [9]: 12%
Population Tubulin-Different-Phenotype (%) [9]: 7%
Total Cell Count [9]: 94
Population Apoptotic (%) [10]: 71%
Population Fragmented Nuclei (%) [10]: 35%
Population Healthy Nuclei (%) [10]: 59%
Population Hoechst High Intensity Objects (%) [10]: 10%
Population Membrane Permeable-Phenotype (%) [10]: 18%
Population Mitochondria Different-Phenotype (%) [10]: 7%
Population Mitotic Cells (%) [10]: 28%
Population Normal (%) [10]: 89%
Population Pyknosed Nuclei (%) [10]: 4%
Population Tubulin-Different-Phenotype (%) [10]: 15%
Total Cell Count [10]: 170
Population Apoptotic (%) [11]: 48%
Population Fragmented Nuclei (%) [11]: 38%
Population Healthy Nuclei (%) [11]: 34%
Population Hoechst High Intensity Objects (%) [11]: 17%
Population Membrane Permeable-Phenotype (%) [11]: 21%
Population Mitochondria Different-Phenotype (%) [11]: 7%
Population Mitotic Cells (%) [11]: 51%
Population Normal (%) [11]: 82%
Population Pyknosed Nuclei (%) [11]: 26%
Population Tubulin-Different-Phenotype (%) [11]: 29%
Total Cell Count [11]: 143
Population Apoptotic (%) [12]: 66%
Population Fragmented Nuclei (%) [12]: 44%
Population Healthy Nuclei (%) [12]: 53%
Population Membrane Permeable-Phenotype (%) [12]: 15%
Population Mitochondria Different-Phenotype (%) [12]: 5%
Population Mitotic Cells (%) [12]: 33%
Population Pyknosed Nuclei (%) [12]: 2%
Population Tubulin-Different-Phenotype (%) [12]: 22%
Total Cell Count [12]: 164
